The record followed here is ChEMBL document CHEMBL1157615, “N-methyl phenylalanine-rich peptides as highly versatile blood-brain barrier shuttles” (J Med Chem, 2010).

Numbered stars: 1 amine (or outer) side, 2 acyl side, 3 side chain; on linkers, the order of the positions; unused ones are H or OH. Square brackets hold non-standard residues; d marks the D form. Peptide text beside a SMILES is read from it. * marks the point of attachment. ξ: configuration not given here. 2Nal = N[C@@H](Cc1ccc2ccccc2c1)C(=O)O; NMeF = CN[C@@H](Cc1ccccc1)C(=O)O; ξNip = O=C(C1CCCN([*:1])C1)[*:2]; X1 = NCC(=O)CCC(=O)*; GABA = NCCCC(=O)O Some results are limits rather than exact numbers.

Data set [1] is described as follows: Permeability across artificial membrane assessed as membrane retention at 200 uM by PAMPA using HPLC/MS method. The data set is classed as ADME. The method, boiled down: (§1)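 PAMPA with porcine polar brain lipid extract (20 mg/mL in dodecane) on the filter; 200 μM compound in water with 20% 1-propanol cosolvent in donor, water in acceptor; 4 h at room temperature, saturated humidity, orbital shaking 100 rpm. Donor and acceptor quantified by HPLC-MS against external calibration curves. Pe and % transport from acceptor versus initial donor concentration; retention from mass balance.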

A short description of data set [2]: Permeability across artificial membrane assessed as compound transport at 200 uM after 4 hrs by PAMPA using HPLC/MS method. The data set is classed as ADME. The essentials:
as §1
In general terms: In PAMPA a lipid-coated filter parts donor from acceptor wells.

The nature of data set [3]: Effective permeability across artificial membrane at 200 uM by PAMPA using HPLC/MS method. The data set is classed as ADME. Particulars: read-out: permeability. The method, boiled down: as §1
A short description of data set [4]: Apparent permeability in BBMEC assessed as compound transport after 2 hrs. The data set is classed as ADME, Bos taurus. Particulars: cattle.
Data set [5] can be described thus: Apparent permeability in BBMEC. Format: ADME, Bos taurus. Particulars: cattle.
Data set [6] is described as follows: Apparent permeability in BBMEC assessed as membrane retention. Format: ADME, cell membranes, Bos taurus. Particulars: cattle.

For the compound `CC(=O)N1CCC[C@H]1C(=O)N1CCC[C@H]1C(=O)N1CCC[C@H]1C(=O)N1CCC[C@H]1C(N)=O` (Ac-PPPP-NH2), the Activity in data set [1] and in data set [2] was 0% each time.
With `CC(=O)N1CCC[C@H]1C(=O)N1CCC[C@H]1C(=O)N1CCC[C@H]1C(=O)N1CCC[C@H]1C(=O)N1CCC[C@H]1C(=O)N1CCC[C@H]1C(N)=O` (Ac-PPPPPP-NH2), the Activity in data set [1] and in data set [2] was 0% each time.
For the compound `CC(=O)N1CCC[C@H]1C(=O)N1CCC[C@H]1C(=O)N1CCC[C@H]1C(=O)N1CCC[C@H]1C(=O)N1CCC[C@H]1C(=O)N1CCC[C@H]1C(=O)N1CCC[C@H]1C(=O)N1CCC[C@H]1C(N)=O` (Ac-PPPPPPPP-NH2), the Activity in data set [1] and in data set [2] was 0% in each case.
On to `CC(=O)N1CCC[C@H]1C(=O)N1CCC[C@H]1C(=O)N1CCC[C@H]1C(=O)N1CCC[C@H]1C(=O)N1CCC[C@H]1C(=O)N1CCC[C@H]1C(=O)N1CCC[C@H]1C(=O)N1CCC[C@H]1C(=O)N1CCC[C@H]1C(=O)N1CCC[C@H]1C(N)=O` (Ac-PPPPPPPPPP-NH2), for which the Activity in data set [1] and in data set [2] was 0% throughout.
Take `CC(=O)N1CCC[C@H]1C(=O)N1CCC[C@H]1C(N)=O` (Ac-Pro-Pro-NH2): the Activity in data set [1] and in data set [2] was 0% in each case.
In the case of `CN(C(=O)[C@H](Cc1ccc2ccccc2c1)NC(=O)CCCN)[C@@H](Cc1ccccc1)C(=O)N(C)[C@@H](Cc1ccccc1)C(=O)N(C)[C@@H](Cc1ccccc1)C(N)=O` (H-[GABA][2Nal][NMeF][NMeF][NMeF]-NH2), the Papp at 200 µM in data set [3] amounted to 2 nm/s. Also, the Activity in data set [1] is recorded as 18.4%; in data set [2], 0.4%.
Regarding `CN(C(=O)CCCN)[C@@H](Cc1ccccc1)C(=O)N(C)[C@@H](Cc1ccccc1)C(=O)N(C)[C@@H](Cc1ccccc1)C(=O)N(C)[C@@H](Cc1ccccc1)C(N)=O` (H-[GABA][NMeF][NMeF][NMeF][NMeF]-NH2), the Papp at 200 µM in data set [3] was 4 nm/s. Further, the Activity is recorded as below 1% in data set [1] and 0.8% in data set [2].
For `CN(C(=O)CCC(=O)CN)[C@@H](Cc1ccccc1)C(=O)N(C)[C@@H](Cc1ccccc1)C(=O)N(C)[C@@H](Cc1ccccc1)C(=O)N(C)[C@@H](Cc1ccccc1)C(N)=O` (X1-[NMeF][NMeF][NMeF][NMeF]-NH2), the Papp at 200 µM in data set [3] was found to be 10 nm/s. Also, the Activity in data set [4] is recorded as 17.8%; in data set [1], 14.5%; in data set [2], 2.1%; in data set [6], 50.7%. Also, the Papp in data set [5] stood at 150 nm/s.
As for `CN(C(=O)[C@H](Cc1ccc2ccccc2c1)NC(=O)C1CCCNC1)[C@@H](Cc1ccccc1)C(=O)N(C)[C@@H](Cc1ccccc1)C(=O)N(C)[C@@H](Cc1ccccc1)C(N)=O` (some centres undefined) (ξNip-[2Nal][NMeF][NMeF][NMeF]-NH2), in data set [3], the Papp at 200 µM was found to be 11 nm/s. Further, the Activity worked out at 4.1% in data set [4], 23.6% in data set [1], 2.4% in data set [2] and 83.8% in data set [6]. The Papp in data set [5] is 35 nm/s.
For `CN(C(=O)C1CCCNC1)[C@@H](Cc1ccccc1)C(=O)N(C)[C@@H](Cc1ccccc1)C(=O)N(C)[C@@H](Cc1ccccc1)C(=O)N(C)[C@@H](Cc1ccccc1)C(N)=O` (some centres undefined) (ξNip-[NMeF][NMeF][NMeF][NMeF]-NH2), in data set [3], the Papp at 200 µM was determined as 14 nm/s. Besides, the Activity in data set [4] was 7.9%; in data set [1], 4.6%; in data set [2], 2.8%; in data set [6], 74%. The Papp in data set [5] is 66 nm/s.
Turning to `NCC(=O)CCC(=O)O` [AMINOLEVULINIC ACID], the values for the Activity in data set [1] and in data set [2] were 23% and 0%, respectively.
Take `Cn1c(=O)c2c(ncn2C)n(C)c1=O` [CAFFEINE]: the Activity worked out at 20.6% in data set [4] and 67.4% in data set [6]. In data set [5], the Papp is 161 nm/s.
Take `NC(=O)N1c2ccccc2C=Cc2ccccc21` [CARBAMAZEPINE]: the Papp at 200 µM in data set [3] came to 115 nm/s. In addition, the Activity is 20% in data set [4], below 1% in data set [1], 19.3% in data set [2] and 67.5% in data set [6]. Moreover, in data set [5], the Papp was 165 nm/s.
Consider `NCCCC(=O)O` [GAMMA-AMINOBUTYRIC ACID], for which the Activity in data set [1] is 5.4%; in data set [2], 0%.
On the same counts, the results for `O=C(O)C1CCCNC1` (centres undefined) [NIPECOTIC ACID] are 52.6% and 0%.
As for `CC(C)NCC(O)COc1cccc2ccccc12` (centres undefined) [PROPRANOLOL], the Activity is given as 21.2% in data set [4], 17.2% in data set [1], 13.9% in data set [2] and 63% in data set [6]. In addition, the Papp in data set [5] was determined as 169 nm/s.
